As usually defined, the inhibition is the change of the read-out against control, counted positive when it falls. As usually defined, the EC50 is the concentration giving half of the maximal effect.

These results are taken from ChEMBL document CHEMBL1155413, “Synthesis and evaluation of a library of 2,5-bisdiamino-benzoquinone derivatives as probes to modulate protein-protein interactions in prions” (Bioorg Med Chem Lett, 2010).

Format in all cases: cell-based
The nature of series [1]: Cytotoxicity against mouse ScGT1 cells at 1 uM after 5 days by calcein-AM staining. Conditions: scgt1, 120 h. The method in brief: (§1)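 ScGT1 cells in DMEM + 10% FBS, plated at 25000 cells per well. Compounds dissolved in 100% DMSO and diluted in PBS, then added at 1 nM–10 μM for 5 days at 37 °C, 5% CO₂. Viability read by Calcein-AM fluorescence on a plate reader as percent viable cells vs untreated control; LC₅₀ taken as the 50% lethal concentration.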

For a further series, the system named is ScGT1. In words: Antiprion activity against scrapie prion protein replication in mouse ScGT1 cells assessed as inhibition of formation of PrPSc from PrPc after 5 days by western-blot analysis. Conditions: dose or concentration not given here. The arrangement: concentration or dose not given beside the values. The method in brief:
(§2)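 ScGT1 cells in DMEM + 10% FBS, split 1:10 into Petri dishes and grown 2 days at 37 °C, 5% CO₂. Compounds added at non-toxic concentrations from 0.1 nM upward and left 5 days. Proteins then extracted, quantified, digested with proteinase K and Western-blotted. Densitometry of PK-resistant PrP gives percent remaining vs untreated cells; EC₅₀ taken as the concentration for half-maximal inhibition.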

The nature of series [2]: Antiprion activity against scrapie prion protein replication in mouse ScGT1 cells assessed as inhibition of formation of PrPSc from PrPc […] after 5 days by western-blot analysis. The conditions noted are these: ScGT1, 120 h. The essentials: as §2
Series [3] can be described thus: Cytotoxicity against mouse ScGT1 cells at after 5 days by calcein-AM staining. The conditions noted are these: read-out: LC50. The essentials: as §1

On to `COC(=O)[C@H](C)NC1=C(Br)C(=O)C(N[C@@H](CCCCNC(=O)OC(C)(C)C)C(=O)OC)=C(Br)C1=O`, for which the Activity in series [1] is 52.3%.
For `COC(=O)[C@H](C)NC1=C(Br)C(=O)C(N[C@@H](C)C(=O)OC)=C(Br)C1=O`, the inhibition in the series with ScGT1 was 0.29%. In addition, in series [1], the Activity is given as 91.2%.
The matching figures for `COC(=O)[C@H](C)NC1=C(Cl)C(=O)C(N[C@@H](CCSC)C(=O)OC)=C(Cl)C1=O`: 4.8% and 95.5%.
The corresponding values for `COC(=O)[C@H](C)NC1=C(Cl)C(=O)C(N[C@@H](C)C(=O)OC)=C(Cl)C1=O` are 0.36% and 71.6%.
The corresponding values for `COC(=O)[C@H](C)NC1=C(Br)C(=O)C(N[C@@H](Cc2c[nH]c3ccccc23)C(=O)OC)=C(Br)C1=O` are 0.43% and 65.9%.
Turning to `CC[C@H](C)[C@@H](NC1=C(Cl)C(=O)C(N[C@@H](C)C(=O)OC)=C(Cl)C1=O)C(=O)OC`, in the series on ScGT1, the inhibition stood at 6.6%. For the same compound, the Activity in series [1] is on record as 88.2%.
The corresponding values for `COC(=O)[C@H](C)NC1=C(Br)C(=O)C(N[C@@H](CCSC)C(=O)OC)=C(Br)C1=O` are 11.4% and 96.1%.
Turning to `COC(=O)[C@H](C)NC1=C(Cl)C(=O)C(N[C@@H](CCCCNC(=O)OC(C)(C)C)C(=O)OC)=C(Cl)C1=O`, in series [1], the Activity is given as 40.7%.
`COC(=O)[C@H](C)NC1=C(Cl)C(=O)C(N[C@@H](CCCNC(=N)N[N+](=O)[O-])C(=O)OC)=C(Cl)C1=O`: the inhibition in the series with ScGT1 came to 0.23%. Further, the Activity in series [1] is given as 81.4%.
Turning to `COC(=O)[C@H](C)NC1=C(Cl)C(=O)C(N[C@@H](Cc2c[nH]c3ccccc23)C(=O)OC)=C(Cl)C1=O`, the inhibition in the series on ScGT1 stood at 0.25%. Besides, in series [1], the Activity is 96%. The EC50 in series [2] came to 7700 nM.
With `CC[C@H](C)[C@@H](NC1=C(Br)C(=O)C(N[C@@H](C)C(=O)OC)=C(Br)C1=O)C(=O)OC`, the inhibition in the series with ScGT1 is 28.1%. Also, the Activity in series [1] was 91.3%.
`COC(=O)[C@H](C)NC1=C(Cl)C(=O)C(N[C@@H](Cc2ccccc2)C(=O)OC)=C(Cl)C1=O`: the inhibition in the series on ScGT1 came out at 73.2%. Further, the Activity in series [1] is listed as 68.4%. Besides, the CC50 at 120 h in series [3] was 2400 nM. In addition, the concentration giving a half-maximal response (EC50) in series [2] came to 870 nM.
In the case of `COC(=O)[C@H](C)NC1=C(Br)C(=O)C(N[C@@H](Cc2ccccc2)C(=O)OC)=C(Br)C1=O`, in the series with ScGT1, the inhibition was found to be 18.1%. The Activity in series [1] is on record as 80.2%. Moreover, in series [2], the EC50 came to 3600 nM.
With `COC(=O)[C@H](C)NC1=C(Br)C(=O)C(N[C@@H](CCCNC(=N)N[N+](=O)[O-])C(=O)OC)=C(Br)C1=O`, in the series on ScGT1, the inhibition is 0.31%. In addition, the Activity in series [1] is on record as 74.1%.
